# Measurements: ChEMBL document CHEMBL5705892, “MK-2206, an allosteric Akt inhibitor, enhances antitumor efficacy by standard chemotherapeutic agents or molecular targeted drugs in vitro and in vivo” (Mol Cancer Ther, 2010)
# Calls of active or inactive are those of the source. The calls are words filed in the database; no cut-off is given here.
# Legend:
# [1] = tested on: SK-BR-3; assay: Synergistic antiproliferative activity against human SK-BR-3 cells assessed as combination index at ED90 measured after 72 hrs in presence of lapatinib by celltiter-glo assay; type: functional
# [2] = tested on: NCI-H292; assay: Antitumor activity against human NCI-H292 cells xenografted in CD-1 mouse assessed as tumor growth suppression at 120 mg/kg, po administered 3 times per week for 2 weeks and measured twice a week during compound dosing by caliper method; type: functional, organism-based
# How it was run: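 Female CD1-nude mice carried s.c. NCI-H292 cells in Matrigel/PBS and were randomized at 0.2 cm³, n = 5. […] MK-2206 (30% Captisol) was given 2 h later at 120 mg/kg po on days 0, 2, 4, 7, 9, 11, or at 360 mg/kg on days 0 and 7. Control received vehicle. Caliper volume twice weekly.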
# [3] = tested on: HCC1954; assay: Synergistic antiproliferative activity against human HCC1954 cells assessed as combination index at ED50 measured after 96 hrs in presence of lapatinib by celltiter-glo assay; type: functional
# [4] = tested on: HCC70; assay: Synergistic antiproliferative activity against lapatinib pretreated human HCC70 cells assessed as combination index at ED75 measured after 72 hrs by celltiter-glo assay; type: functional
# [5] = tested on: MDA-MB-468; assay: Synergistic antiproliferative activity against human MDA-MB-468 cells assessed as combination index at ED90 treated 24 hrs prior to lapatinib and measured after 72 hrs by celltiter-glo assay; type: functional; conditions: time 96 hrs
# [6] = tested on: SK-OV-3; assay: Synergistic antiproliferative activity against lapatinib pretreated human SK-OV-3 cells assessed as combination index at ED90 measured after 72 hrs by celltiter-glo assay; type: functional
# [7] = tested on: HCC70; assay: Induction of apoptosis in human HCC70 cells assessed as increase in caspase-3/7 activity at 3 umol/L measured after 48 hrs in presence of lapatinib by caspase-glo 3/7 assay relative to control; type: functional; conditions: dose 3 µmol/L
# How it was run: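 HCC70 cells were grown in RPMI 1640 with 10% heat-inactivated FBS at 37°C in 5% CO₂. They were exposed for 48 h to MK-2206 (0, 0.03, 0.3, 3 µmol/L), with or without lapatinib (0, 1, 3, 5, 10 µmol/L). Caspase-3/7 activity was read by Caspase-Glo 3/7 luminescence and expressed as fold induction over the DMSO vehicle control. The experiment was run twice, and representative data were reported.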
# [8] = biological target: RAC-alpha serine/threonine-protein kinase (Homo sapiens) (UniProt P31749); assay: Inhibition of AKT phosphorylation at S473 residue in human HCC70 cells at 1 umol/L measured after 3 to 24 hrs in presence of lapatinib by Western blot analysis; type: cell-based; conditions: dose 1.0 µmol/L, time 3-24 hrs
# How it was run: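 HCC70 cells at ~70% confluence were exposed to 10 µmol/L lapatinib, 1 µmol/L MK-2206, or both, for 0, 3, 6, 12 or 24 h. Lysates were prepared in Triton X-100/Tris buffer (pH 7.5) with protease and phosphatase inhibitors. Immunoblots after SDS-PAGE and nitrocellulose transfer were probed for pAkt and pS6.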
# [9] = tested on: HCC70; assay: Antitumor activity against human HCC70 cells xenografted in CB17/icr SCID mouse assessed as tumor growth inhibition at 120 mg/kg, po administered 3 times per week for 3 weeks starting 2 hrs post-lapatinib treatment and measured twice a week during compound dosing by caliper method; type: functional, organism-based
# How it was run: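 Female C.B-17/ICR-scid mice were given s.c. HCC70 cells in 50% Matrigel/50% PBS in the left flank. They were randomized at a mean tumor size of 0.2 cm³, n = 5 per group. Lapatinib (distilled water) was given at 100 mg/kg po, 5 d/wk for 3 wk. MK-2206 (30% Captisol) was given at 120 mg/kg po, 3×/wk, 2 h after lapatinib. Calipers twice weekly; volume = […] × 0.5.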
# [10] = Toxicity in human SK-OV-3 cells xenografted CB17/icr SCID mouse assessed as mortality at 60 to 120 mg/kg, po administered 3 times per week for 2 weeks starting 2 hrs post lapatinib treatment and measured during compound dosing; type: organism-based; conditions: in vivo, 336 h, dose 60-120 mg/kg
# How it was run: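 SK-OV-3 cells in 50% Matrigel/PBS injected s.c. into flank of female C.B-17/ICR-scid mice; dosing began after 3 wk, randomized at mean tumour 0.13 cm³ (n = 5). Lapatinib 100 mg/kg p.o. in distilled water 5 d/wk for 2 wk; MK-2206 in 30% Captisol p.o. days 0, 2, 4, 7, 9, 11. Body weight and physical signs monitored.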
# [11] = tested on: BT-474; assay: Synergistic antiproliferative activity against docetaxel pretreated human BT-474 cells assessed as combination index at ED75 measured after 72 hrs by celltiter-glo assay; type: functional
# [12] = tested on: BT-20; assay: Synergistic antiproliferative activity against human BT-20 cells assessed as combination index at ED50 measured after 72 hrs in presence of docetaxel by celltiter-glo assay; type: functional
# How it was run: (§1)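 Cells grown in RPMI 1640 with 10% heat-inactivated FBS at 37°C, 5% CO₂. Seeded at 2 to 3 × 10³ per well; drugs added 24 h later. […] Viability read as cellular ATP by CellTiter-Glo. CI calculated by Chou–Talalay from median-effect plots at ED50, ED75 and ED90.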
# [13] = tested on: MDA-MB-468; assay: Synergistic antiproliferative activity against human MDA-MB-468 cells assessed as combination index at ED50 measured after 72 hrs in presence of docetaxel by celltiter-glo assay; type: functional; how it was run: as §1
# [14] = tested on: MDA-MB-468; assay: Synergistic antiproliferative activity against human MDA-MB-468 cells assessed as combination index at ED75 measured after 72 hrs in presence of docetaxel by celltiter-glo assay; type: functional; how it was run: as §1
# [15] = tested on: NCI-H460; assay: Synergistic antiproliferative activity against human NCI-H460 cells assessed as combination index at ED75 measured after 72 hrs in presence of gemcitabine by celltiter-glo assay; type: functional
# [16] = tested on: A2780; assay: Induction of apoptosis in human A2780 cells assessed as increase in caspase-3/7 activity measured after 48 hrs in presence of carboplatin by caspase-glo 3/7 assay; type: functional, cell-based; conditions: dose 0.0625-1 µM
# [17] = Toxicity in human NCI-H460 cells xenografted CD1 nude mouse assessed as body weight loss at 120 mg/kg, po administered 3 times per week for 2 weeks in presence of gemcitabine measured during compound dosing relative to control; type: organism-based; conditions: in vivo, 336 h
# How it was run: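 CD1-nude mice with s.c. NCI-H460 xenografts, randomized at mean 0.2 cm³, n=5/group, dosing from day 8 post-implant. Body weight compared with vehicle-only controls.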
# [18] = tested on: NCI-H661; assay: Synergistic antiproliferative activity against human NCI-H661 cells assessed as combination index at ED25 to ED90 measured after 72 hrs in presence of carboplatin by celltiter-glo assay; type: functional
# [19] = tested on: UMC-11; assay: Synergistic antiproliferative activity against human UMC-11 cells assessed as combination index at ED25 to ED90 measured after 72 hrs in presence of gemcitabine by celltiter-glo assay; type: functional
# [20] = tested on: NCI-H460; assay: Induction of apoptosis in human NCI-H460 cells assessed as fold induction of capsase-3/7 activity measured after 24 to 48 hrs in presence of gemcitabine by caspase-glo 3/7 assay; type: functional; conditions: time 24-48 hrs
# [21] = tested on: UMC-11; assay: Induction of apoptosis in human UMC-11 cells assessed as fold induction of capsase-3/7 activity measured after 24 to 48 hrs in presence of gemcitabine by caspase-glo 3/7 assay; type: functional; conditions: time 24-48 hrs
# RAC-alpha serine/threonine-protein kinase (Homo sapiens), sequence (P31749 whole entry): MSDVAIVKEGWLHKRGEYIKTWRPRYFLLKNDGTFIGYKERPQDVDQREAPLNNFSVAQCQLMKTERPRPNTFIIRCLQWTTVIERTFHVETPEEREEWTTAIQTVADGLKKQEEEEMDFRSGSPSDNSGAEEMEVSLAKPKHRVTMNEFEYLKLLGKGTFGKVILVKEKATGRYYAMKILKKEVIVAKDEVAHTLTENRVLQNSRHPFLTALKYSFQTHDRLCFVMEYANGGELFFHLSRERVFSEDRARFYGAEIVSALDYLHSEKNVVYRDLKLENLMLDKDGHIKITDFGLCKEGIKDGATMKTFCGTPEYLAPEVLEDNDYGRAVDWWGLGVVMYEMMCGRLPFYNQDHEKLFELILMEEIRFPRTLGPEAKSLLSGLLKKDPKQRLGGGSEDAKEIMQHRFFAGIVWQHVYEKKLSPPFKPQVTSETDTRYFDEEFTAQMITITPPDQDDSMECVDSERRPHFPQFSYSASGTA
structure (smiles),measurement,setting,value
Cl.NC1(c2ccc(-c3nc4ccn5c(=O)[nH]nc5c4cc3-c3ccccc3)cc2)CCC1,CI90,[1],0.09
same,Activity,[2],inactive
same,CI50,[3],0.18
same,CI75,[4],0.18
same,CI90,[5],0.18
same,CI90,[6],0.18
same,fold change (FC),[7],7
same,inhibition,[8],Active
same,TGI,[9],Active
same,Activity,[10],Non-Toxic
same,CI75,[11],0.5
same,CI50,[12],1
same,CI50,[13],0.9
same,CI75,[14],0.8
same,CI75,[15],0.39
same,Activity,[16],Dose-Dependent Effect
same,Activity,[17],7%
same,CI,[18],0.37
same,CI,[19],0.53
same,fold change (FC),[20],1.6
same,fold change (FC),[21],1.2
